Calls of active or inactive are those of the source. The calls are words filed in the database; no cut-off is given here.
How the values were obtained:
[1] = target: cAMP-dependent protein kinase type I-alpha regulatory subunit (Homo sapiens) (UniProt P10644); test: Binding affinity to recombinant human full length PKA-R1alpha expressed in Escherichia coli BL21 DE3-RIL cells assessed as reduction in interaction with AKAP at 20 nM by fluorescence polarization analysis
Summary of the method: (§1)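 Single-concentration direct FP screen: 5 μM full-length recombinant human RIα or RIβ mixed with 20 nM 5(6)-FAM-labelled peptide in 20 mM MOPS pH 7, 150 mM NaCl, 0.005% (v/v) CHAPS. Read at room temperature, Ex 482 nm/Em 520 nm, in duplicate.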

[2] = target: cAMP-dependent protein kinase type I-beta regulatory subunit (Homo sapiens) (UniProt P31321); test: Binding affinity to recombinant human full length PKA-R1beta expressed in Escherichia coli BL21 DE3-RIL cells assessed as reduction in interaction with AKAP at 20 nM by fluorescence polarization analysis; summary of the method: as §1
Sequence of cAMP-dependent protein kinase type I-beta regulatory subunit (Homo sapiens) (P31321 whole entry): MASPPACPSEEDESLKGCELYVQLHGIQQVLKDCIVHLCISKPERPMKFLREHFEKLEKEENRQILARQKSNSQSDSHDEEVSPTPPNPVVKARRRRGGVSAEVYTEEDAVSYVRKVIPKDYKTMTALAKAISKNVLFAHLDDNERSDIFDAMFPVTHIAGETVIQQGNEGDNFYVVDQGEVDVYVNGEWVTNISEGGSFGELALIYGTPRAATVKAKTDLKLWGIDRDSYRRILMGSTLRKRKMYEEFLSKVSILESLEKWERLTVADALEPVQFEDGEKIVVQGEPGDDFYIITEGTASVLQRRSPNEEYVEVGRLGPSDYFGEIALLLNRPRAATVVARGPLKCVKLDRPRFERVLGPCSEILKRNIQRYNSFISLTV

Sequence of cAMP-dependent protein kinase type I-alpha regulatory subunit (Homo sapiens) (P10644 whole entry): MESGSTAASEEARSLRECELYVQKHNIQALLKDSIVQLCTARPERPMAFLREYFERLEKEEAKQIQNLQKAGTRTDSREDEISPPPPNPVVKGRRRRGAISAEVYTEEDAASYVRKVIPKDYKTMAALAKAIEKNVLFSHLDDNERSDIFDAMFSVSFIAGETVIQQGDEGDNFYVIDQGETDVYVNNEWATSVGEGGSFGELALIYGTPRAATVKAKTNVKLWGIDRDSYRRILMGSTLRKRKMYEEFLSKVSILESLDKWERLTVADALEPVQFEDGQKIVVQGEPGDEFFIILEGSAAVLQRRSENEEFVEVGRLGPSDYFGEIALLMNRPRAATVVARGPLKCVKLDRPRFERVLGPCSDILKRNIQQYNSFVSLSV

Row | SMILES | Activity [1] | Activity [2]
1 | CC(C)C[C@H](NC(=O)[C@H](C)NC(=O)[C@]1(C)CCC/C=C/CCC[C@](C)(NC(=O)[C@H](CO)NC(=O)[C@@H](NC(=O)[C@H](CC(C)C)NC(=O)[C@H](C)NC(=O)[C@H](CCCCN)NC(=O)[C@H](C)NC(=O)[C@H](CC(C)C)NC(=O)[C@H](CCCCN)NC(=O)[C@H](CCCCN)NC(=O)COCCOCCOCCN)C(C)C)C(=O)N[C@@H](C)C(=O)N[C@@H](CC(C)C)C(=O)N[C@@H](CCCCN)C(=O)N1)C(=O)N[C@@H](CCCCN)C(=O)O | inactive | inactive
2 | CC(C)C[C@H](NC(=O)[C@H](C)NC(=O)[C@]1(C)CCC/C=C/CCC[C@](C)(NC(=O)[C@H](CO)NC(=O)[C@@H](NC(=O)[C@H](CC(C)C)NC(=O)[C@H](Cc2ccccc2)NC(=O)[C@H](CCCCN)NC(=O)[C@H](C)NC(=O)[C@H](CC(C)C)NC(=O)[C@H](CCCCN)NC(=O)[C@H](CCCCN)NC(=O)COCCOCCOCCN)C(C)C)C(=O)N[C@@H](C)C(=O)N[C@@H](CC(C)C)C(=O)N[C@@H](CCCCN)C(=O)N1)C(=O)N[C@@H](C)C(=O)O | inactive | inactive
3 | CC(C)C[C@H](NC(=O)[C@H](C)NC(=O)[C@H](CCCCN)NC(=O)COCCOCCOCCN)C(=O)N[C@@H](C)C(=O)N[C@@H](CCCCN)C(=O)N[C@@H](Cc1ccccc1)C(=O)N[C@@H](CC(C)C)C(=O)N[C@H](C(=O)N[C@@H](CO)C(=O)N[C@@]1(C)CCC/C=C/CCC[C@@](C)(C(=O)N[C@@H](C)C(=O)N[C@@H](CC(C)C)C(=O)N[C@@H](CCCCN)C(=O)O)NC(=O)[C@H](CCCCN)NC(=O)[C@H](CC(C)C)NC(=O)[C@H](C)NC1=O)C(C)C | inactive | inactive
4 | CC(C)C[C@H](NC(=O)[C@H](C)NC(=O)[C@]1(C)CCC/C=C/CCC[C@](C)(NC(=O)[C@H](CO)NC(=O)[C@@H](NC(=O)[C@H](CC(C)C)NC(=O)[C@H](Cc2ccccc2)NC(=O)[C@H](CCCCN)NC(=O)[C@H](C)NC(=O)[C@H](C)NC(=O)[C@H](CCCCN)NC(=O)[C@H](CCCCN)NC(=O)COCCOCCOCCN)C(C)C)C(=O)N[C@@H](C)C(=O)N[C@@H](CC(C)C)C(=O)N[C@@H](CCCCN)C(=O)N1)C(=O)N[C@@H](CCCCN)C(=O)O | inactive | inactive
5 | CC(C)C[C@H](NC(=O)[C@H](C)NC(=O)[C@]1(C)CCC/C=C/CCC[C@](C)(NC(=O)[C@H](CO)NC(=O)[C@@H](NC(=O)[C@H](CC(C)C)NC(=O)[C@H](Cc2ccccc2)NC(=O)[C@H](CCCCN)NC(=O)[C@H](C)NC(=O)[C@H](CC(C)C)NC(=O)[C@H](CCCCN)NC(=O)[C@H](CCCCN)NC(=O)COCCOCCOCCN)C(C)C)C(=O)N[C@@H](C)C(=O)N[C@@H](CC(C)C)C(=O)N[C@@H](CCCCN)C(=O)N1)C(=O)N[C@@H](CCCCN)C(=O)O | inactive | inactive
6 | CC(C)C[C@H](NC(=O)[C@H](C)NC(=O)[C@]1(C)CCC/C=C/CCC[C@](C)(NC(=O)[C@H](C)NC(=O)[C@@H](NC(=O)[C@H](CC(C)C)NC(=O)[C@H](Cc2ccccc2)NC(=O)[C@H](CCCCN)NC(=O)[C@H](C)NC(=O)[C@H](CC(C)C)NC(=O)[C@H](CCCCN)NC(=O)[C@H](CCCCN)NC(=O)COCCOCCOCCN)C(C)C)C(=O)N[C@@H](C)C(=O)N[C@@H](CC(C)C)C(=O)N[C@@H](CCCCN)C(=O)N1)C(=O)N[C@@H](CCCCN)C(=O)O | inactive | inactive
7 | CC(C)C[C@@H]1NC(=O)[C@H](C)NC(=O)[C@@](C)(NC(=O)[C@H](CO)NC(=O)[C@@H](NC(=O)[C@H](CC(C)C)NC(=O)[C@H](Cc2ccccc2)NC(=O)[C@H](CCCCN)NC(=O)[C@H](C)NC(=O)[C@H](CC(C)C)NC(=O)[C@H](CCCCN)NC(=O)[C@H](CCCCN)NC(=O)COCCOCCOCCN)C(C)C)CCC/C=C/CCC[C@@](C)(C(=O)N[C@@H](C)C(=O)N[C@@H](C)C(=O)N[C@@H](CCCCN)C(=O)O)NC(=O)[C@H](CCCCN)NC1=O | inactive | inactive
8 | CC(C)C[C@H](NC(=O)[C@H](C)NC(=O)[C@]1(C)CCC/C=C/CCC[C@](C)(NC(=O)[C@H](CO)NC(=O)[C@H](C)NC(=O)[C@H](CC(C)C)NC(=O)[C@H](Cc2ccccc2)NC(=O)[C@H](CCCCN)NC(=O)[C@H](C)NC(=O)[C@H](CC(C)C)NC(=O)[C@H](CCCCN)NC(=O)[C@H](CCCCN)NC(=O)COCCOCCOCCN)C(=O)N[C@@H](C)C(=O)N[C@@H](CC(C)C)C(=O)N[C@@H](CCCCN)C(=O)N1)C(=O)N[C@@H](CCCCN)C(=O)O | inactive | inactive
9 | CC(C)C[C@H](NC(=O)[C@H](C)NC(=O)[C@]1(C)CCC/C=C/CCC[C@](C)(NC(=O)[C@H](CO)NC(=O)[C@@H](NC(=O)[C@H](C)NC(=O)[C@H](Cc2ccccc2)NC(=O)[C@H](CCCCN)NC(=O)[C@H](C)NC(=O)[C@H](CC(C)C)NC(=O)[C@H](CCCCN)NC(=O)[C@H](CCCCN)NC(=O)COCCOCCOCCN)C(C)C)C(=O)N[C@@H](C)C(=O)N[C@@H](CC(C)C)C(=O)N[C@@H](CCCCN)C(=O)N1)C(=O)N[C@@H](CCCCN)C(=O)O | inactive | inactive
10 | CC(C)C[C@H](NC(=O)[C@H](C)NC(=O)[C@]1(C)CCC/C=C/CCC[C@](C)(NC(=O)[C@H](CO)NC(=O)[C@@H](NC(=O)[C@H](CC(C)C)NC(=O)[C@H](Cc2ccccc2)NC(=O)[C@H](CCCCN)NC(=O)[C@H](C)NC(=O)[C@H](CC(C)C)NC(=O)[C@H](CCCCN)NC(=O)[C@H](C)NC(=O)COCCOCCOCCN)C(C)C)C(=O)N[C@@H](C)C(=O)N[C@@H](CC(C)C)C(=O)N[C@@H](CCCCN)C(=O)N1)C(=O)N[C@@H](CCCCN)C(=O)O | inactive | inactive
11 | CC(C)C[C@@H]1NC(=O)[C@H](C)NC(=O)[C@@](C)(NC(=O)[C@H](CO)NC(=O)[C@@H](NC(=O)[C@H](CC(C)C)NC(=O)[C@H](Cc2ccccc2)NC(=O)[C@H](CCCCN)NC(=O)[C@H](C)NC(=O)[C@H](CC(C)C)NC(=O)[C@H](CCCCN)NC(=O)[C@H](CCCCN)NC(=O)COCCOCCOCCN)C(C)C)CCC/C=C/CCC[C@@](C)(C(=O)N[C@@H](C)C(=O)N[C@@H](CC(C)C)C(=O)N[C@@H](CCCCN)C(=O)O)NC(=O)[C@H](C)NC1=O | inactive | inactive
12 | CC(C)C[C@H](NC(=O)[C@H](C)NC(=O)[C@]1(C)CCC/C=C/CCC[C@](C)(NC(=O)[C@H](CO)NC(=O)[C@@H](NC(=O)[C@H](CC(C)C)NC(=O)[C@H](Cc2ccccc2)NC(=O)[C@H](CCCCN)NC(=O)[C@H](C)NC(=O)[C@H](CC(C)C)NC(=O)[C@H](CCCCN)NC(=O)[C@H](CCCCN)NC(=O)COCCOCCOCCN)C(C)C)C(=O)N[C@@H](C)C(=O)N[C@@H](C)C(=O)N[C@@H](CCCCN)C(=O)N1)C(=O)N[C@@H](CCCCN)C(=O)O | inactive | inactive
13 | CC(C)C[C@H](NC(=O)[C@H](C)NC(=O)[C@]1(C)CCC/C=C/CCC[C@](C)(NC(=O)[C@H](CO)NC(=O)[C@@H](NC(=O)[C@H](CC(C)C)NC(=O)[C@H](Cc2ccccc2)NC(=O)[C@H](C)NC(=O)[C@H](C)NC(=O)[C@H](CC(C)C)NC(=O)[C@H](CCCCN)NC(=O)[C@H](CCCCN)NC(=O)COCCOCCOCCN)C(C)C)C(=O)N[C@@H](C)C(=O)N[C@@H](CC(C)C)C(=O)N[C@@H](CCCCN)C(=O)N1)C(=O)N[C@@H](CCCCN)C(=O)O | inactive | inactive
